The text below walks through data of ChEMBL document CHEMBL3244270, “Nitrosoureidonucleosides” (1979).

What all share (assay type): functional
Assay [1] is described as follows: Cytotoxicity against human Hep2 cells. As to conditions: HEp-2, read-out: ED50 (the source's name). Put shortly: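 H.Ep-2 cultures; ED50 taken as the concentration that holds growth of treated cells to 50% of untreated controls.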
Assay [2] has as its system L1210. As to the kind of experiment: In-vivo antitumor activity against mouse L1210 cells at 100 mg/kg. Put shortly:
(§1)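 Leukemia L1210 in vivo; compound given as a single dose on day 1 only, with dose in mg/kg. Read-out is life span of treated versus control animals, expressed as T/C %.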

The test system of assay [3] is L1210. As to the kind of experiment: In-vivo antitumor activity against mouse L1210 cells at 25 mg/kg. In outline:
as §1

Assay [4] deals with L1210. As to the kind of experiment: In-vivo antitumor activity against mouse L1210 cells at 200 mg/kg. In outline: as §1
The subject of assay [5] is L1210. As to the kind of experiment: Cytotoxicity against mouse L1210 cells. As to conditions: read-out: ED50 (the source's name).

For the compound `CN(N=O)C(=O)N[C@H]1[C@@H](O)[C@H](n2cnc3c(N)ncnc32)O[C@@H]1CO`, the EC50 in assay [1] is above 60 µM. In the assay on L1210 [2], this compound displayed a T/C of 123%. `CNC(=O)N[C@H]1[C@@H](O)[C@H](n2cnc3c(N)nc(Cl)nc32)O[C@@H]1CO`: the EC50 in assay [1] is above 50 µM. As for `CNC(=O)N[C@H]1[C@@H](O)[C@H](n2cnc3c(N)ncnc32)O[C@@H]1CO`, the EC50 in assay [1] is above 60 µM. For `CNC(=O)N[C@H]1[C@@H](O)[C@H](n2ccc(N)nc2=O)O[C@@H]1CO`, the EC50 in assay [1] was above 60 µM. For `CN(N=O)C(=O)N[C@H]1[C@@H](O)[C@H](n2cnc3c(N)nc(Cl)nc32)O[C@@H]1CO`, the EC50 in assay [1] was above 50 µM. Regarding `CN(N=O)C(=O)N[C@H]1[C@@H](O)[C@H](n2ccc(N)nc2=O)O[C@@H]1CO`, the EC50 in assay [1] is above 50 µM. The compound further returned a T/C with L1210 [3] of 110%. For the compound `CN(N=O)C(=O)N[C@H]1[C@@H](O)[C@H](n2ccc(=O)[nH]c2=O)O[C@@H]1CO`, the EC50 in assay [1] was above 60 µM. The compound further yielded a T/C in the assay with L1210 [2] of 122%. In the case of `CNC(=O)NC[C@H]1O[C@@H](n2cnc3c(N)ncnc32)[C@H](O)[C@@H]1O`, the EC50 in assay [1] was above 60 µM. For the same compound, in the assay on L1210 [4], the T/C turned out to be 98%. For `CN(N=O)C(=O)NC[C@H]1O[C@@H](n2cnc3c(N)ncnc32)[C@H](O)[C@@H]1O`, the EC50 in assay [1] came out at 40 µM. In the assay with L1210 [4], the T/C came out at 106%. For the compound `CN(N=O)C(=O)NC[C@H]1O[C@@H](n2ccc(=O)[nH]c2=O)[C@H](O)[C@@H]1O`, the EC50 in assay [1] was above 50 µM.

With `CN(N=O)C(=O)NC[C@H]1O[C@@H](n2ccc(N)nc2=O)[C@H](O)[C@@H]1O`, in assay [1], the EC50 was above 50 µM.

Turning to `Cc1cn([C@H]2C[C@H](NC(=O)N(C)N=O)[C@@H](CO)O2)c(=O)[nH]c1=O`, in the assay on L1210 [5], the EC50 amounted to 1 µM.

One may read the T/C as the ratio of treated to control.
